Measured values as given in ChEMBL document CHEMBL4715911, “Quest for a potent antimalarial drug lead: Synthesis and evaluation of 6,7-dimethoxyquinazoline-2,4-diamines” (Bioorg Med Chem, 2021).

How the values were obtained:
Plasmodium falciparum = experiment: Antimalarial activity against Plasmodium falciparum NF54 assessed as inhibition of parasite growth incubated for 48 hrs by [3H]hypoxanthine incorporation assay based liquid scintillation counting method; type: functional, organism-based
Method in brief: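 ³H-hypoxanthine incorporation against erythrocytic P. falciparum NF54 (drug-sensitive). Culture in hypoxanthine-free RPMI 1640 with HEPES, NaHCO3, neomycin and Albumax, on human A+ red cells at 2.5% hematocrit, 0.3% parasitemia. Eleven 3-fold dilutions spanning 100 to 0.002 µg/mL. 37 °C in 4% CO2/3% O2/93% N2. Label (0.5 µCi) added after 48 h, then a further 24 h. Scintillation counting. IC50 from 4-parameter logistic fit, average of two independent determinations.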

L6 = experiment: Cytotoxicity against rat L6 cells assessed as reduction in cell viability incubated for 70 hrs by resazurin dye based fluorescence assay; conditions: L6, 70 h
Method in brief: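 L6 rat skeletal myoblasts seeded at 4000 cells/well in RPMI 1640 with 1% L-glutamine and 10% FBS. Eleven 3-fold drug dilutions (100 to 0.002 µg/mL) added 24 h after seeding, then 70 h incubation. Resazurin added for 2 h. Fluorescence read at ex 536/em 588 nm. IC50 from 4-parameter logistic fit, average of two independent determinations.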

[1] = Selectivity index, ratio of IC50 for cytotoxicity against rat L6 cells to IC50 for antimalarial activity against Plasmodium falciparum NF54; type: toxicity, cell-based; conditions: read-out: Ratio IC50
Method in brief: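 SI calculated as L6 cytotoxicity IC50 divided by P. falciparum NF54 IC50, both measured in parallel in vitro assays.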

CCNc1nc(Cl)nc2cc(OC)c(OC)cc12
IC50 (Plasmodium falciparum): 15800 nM | IC50 (L6): 52600 nM | selectivity ratio [1]: 3.33

COc1cc2nc(N3CCCC3)nc(NC(C)CCc3ccccc3)c2cc1OC (stereo not drawn)
IC50 (Plasmodium falciparum): 7.3 nM | IC50 (L6): 4480 nM | selectivity ratio [1]: 613

COc1cc2nc(Nc3ccncc3)nc(NCc3cccnc3)c2cc1OC
IC50 (Plasmodium falciparum): 12.8 nM | IC50 (L6): 138000 nM | selectivity ratio [1]: 10700

COc1cc2nc(Nc3ccncc3)nc(NC(C)C)c2cc1OC
IC50 (Plasmodium falciparum): 2.9 nM | IC50 (L6): 81400 nM | selectivity ratio [1]: 28000

COc1cc2nc(Nc3cccnc3)nc(Nc3ccccc3C)c2cc1OC
IC50 (Plasmodium falciparum): 20.6 nM | IC50 (L6): 170000 nM | selectivity ratio [1]: 8250

CCNc1nc(Nc2ccncc2)nc2cc(OC)c(OC)cc12
IC50 (Plasmodium falciparum): 3.07 nM | IC50 (L6): 55100 nM | selectivity ratio [1]: 17900

COc1cc2nc(N3CCCC3)nc(NC(C)C)c2cc1OC
IC50 (L6): 12500 nM | selectivity ratio [1]: 3430

CCNc1nc(OC)nc2cc(OC)c(OC)cc12
IC50 (Plasmodium falciparum): 34800 nM | IC50 (L6): 67300 nM | selectivity ratio [1]: 1.9

CCC(CC)Nc1nc(Nc2ccncc2)nc2cc(OC)c(OC)cc12
IC50 (Plasmodium falciparum): 51.8 nM | IC50 (L6): 110000 nM | selectivity ratio [1]: 2130

COc1cc2nc(N3CCCC3)nc(NCc3cccnc3)c2cc1OC
IC50 (Plasmodium falciparum): 13.6 nM | IC50 (L6): 27300 nM | selectivity ratio [1]: 2000

CCC(CC)Nc1nc(Nc2cccnc2)nc2cc(OC)c(OC)cc12
IC50 (Plasmodium falciparum): 19 nM | IC50 (L6): 155000 nM | selectivity ratio [1]: 8190

COc1cc2nc(N3CCCC3)nc(N3CCCC3)c2cc1OC
IC50 (Plasmodium falciparum): 1040 nM | IC50 (L6): 3960 nM | selectivity ratio [1]: 3.8

CCCCNc1nc(NCCCC)c2cc(OC)c(OC)cc2n1
IC50 (Plasmodium falciparum): 2.1 nM | IC50 (L6): 3670 nM | selectivity ratio [1]: 1750

CCNc1nc(Nc2cccnc2)nc2cc(OC)c(OC)cc12
IC50 (Plasmodium falciparum): 6.14 nM | IC50 (L6): 112000 nM | selectivity ratio [1]: 18200

CCCCNc1nc(NCc2cccnc2)nc2cc(OC)c(OC)cc12
IC50 (Plasmodium falciparum): 2.17 nM | IC50 (L6): 11100 nM | selectivity ratio [1]: 5120

COc1cc2nc(Nc3ccncc3)nc(NC(C)c3ccccc3)c2cc1OC (stereo not drawn)
IC50 (Plasmodium falciparum): 0.4 nM | IC50 (L6): 62700 nM | selectivity ratio [1]: 156000

COc1cc2nc(N3CCCC3)nc(NCc3ccccc3)c2cc1OC
IC50 (Plasmodium falciparum): 5.49 nM | IC50 (L6): 9490 nM | selectivity ratio [1]: 1900

CCCCCCCCNc1nc(Nc2ccncc2)nc2cc(OC)c(OC)cc12
IC50 (Plasmodium falciparum): 7.3 nM | IC50 (L6): 1760 nM | selectivity ratio [1]: 241

COc1cc2nc(Nc3cccnc3)nc(NC(C)C)c2cc1OC
IC50 (Plasmodium falciparum): 14.7 nM | IC50 (L6): 249000 nM | selectivity ratio [1]: 16900

CCC(C)Nc1nc(Nc2ccncc2)nc2cc(OC)c(OC)cc12 (stereo not drawn)
IC50 (Plasmodium falciparum): 2.83 nM | IC50 (L6): 47700 nM | selectivity ratio [1]: 16800

CCCCNc1nc(NCCCC)c2ccccc2n1
IC50 (Plasmodium falciparum): 121 nM | IC50 (L6): 3010 nM | selectivity ratio [1]: 25.6

CCCCNc1nc(Nc2cccnc2)nc2cc(OC)c(OC)cc12
IC50 (Plasmodium falciparum): 25.4 nM | IC50 (L6): 150000 nM | selectivity ratio [1]: 5900

CCCCCCCCNc1nc(N2CCCC2)nc2cc(OC)c(OC)cc12
IC50 (Plasmodium falciparum): 1.4 nM | IC50 (L6): 1480 nM | selectivity ratio [1]: 1060

CCNc1nc(NCCc2ccccc2)nc2cc(OC)c(OC)cc12
IC50 (Plasmodium falciparum): 17 nM | IC50 (L6): 1680 nM | selectivity ratio [1]: 99

CCCCNc1nc(NCCCOCC)nc2cc(OC)c(OC)cc12
IC50 (Plasmodium falciparum): 27.6 nM | IC50 (L6): 4460 nM | selectivity ratio [1]: 161

COc1cc2nc(Nc3ccncc3)nc(Nc3ccccc3C(F)(F)F)c2cc1OC
IC50 (Plasmodium falciparum): 22.6 nM | IC50 (L6): 138000 nM | selectivity ratio [1]: 6100

CCNc1nc(NCc2ccccc2)nc2cc(OC)c(OC)cc12
IC50 (Plasmodium falciparum): 14.8 nM | IC50 (L6): 5440 nM | selectivity ratio [1]: 367

COc1cc2nc(Nc3ccncc3)nc(NCc3ccncc3)c2cc1OC
IC50 (Plasmodium falciparum): 30.9 nM | IC50 (L6): 138000 nM | selectivity ratio [1]: 4470

CCCCNc1nc(NCc2ccccn2)nc2cc(OC)c(OC)cc12
IC50 (Plasmodium falciparum): 10.9 nM | IC50 (L6): 10600 nM | selectivity ratio [1]: 1000

CCCCNc1nc(Nc2ccncc2)nc2cc(OC)c(OC)cc12
IC50 (Plasmodium falciparum): 5.67 nM | IC50 (L6): 105000 nM
